ChEMBL document CHEMBL1121486, “Synthesis of nitrosourea derivatives of pyridine and piperidine as potential anticancer agents” (1980)
“And” between values parts separate entries of the source, which are not always exact repeats. Equal entries are not always repeated.

Key:
3EM 37 [1] = assay: Compound tested for activity against 3EM 37 mouse ependymoblastoma after single ip injection on day 1 at optimal dose of 100 mg/kg (Dose range 200-12.5); assay type: functional; conditions: route intraperitoneal
3EM 37 [2] = assay: Compound tested for toxicity against 3EM 37 Mouse Ependymoblastoma after single ip injection on day 1 at optimal dose (OD) of 100 mg/kg on the 5th day after the injection of the compound; (10/10); assay type: functional; conditions: route intraperitoneal
3EM 37 [3] = assay: Effect of compound on 3EM 37 mouse ependymoblastoma after single ip injection on day 1 recorded as animal weight difference of the treated and the control (T-C) at OD of 100 mg/kg; assay type: functional; conditions: route intraperitoneal
3EM 37 [4] = assay: Effect of compound on 3EM 37 mouse ependymoblastoma after single ip injection on day 1 recorded as percentage of cured animals at OD of 100 mg/kg; assay type: functional; conditions: route intraperitoneal
L1210 [5] = assay: Compound tested for activity against mouse leukemia L1210 tumor (Intracerebrally implanted) after single ip injection on day 1 at optimal dose of 100 mg/kg (Dose range 200-12.5); assay type: functional; conditions: route intraperitoneal
L1210 [6] = assay: Compound tested for activity against mouse leukemia L1210 tumor (Intraperitoneally implanted) after single ip injection on day 1 at optimal dose of 100 mg/kg (Dose range 200-12.5); assay type: functional; conditions: route intraperitoneal
Outline: (§1)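 L1210 leukaemia implanted intraperitoneally in mice. Compound given over a dose range (mg/kg); optimum dose selected. Survivors for toxicity recorded day 5 post-injection. Measures: T – C body weight difference (g), % T/C, and cures, defined as 30-day survivors.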

L1210 [7] = assay: The effect of compound on mouse leukemia L1210 tumor (Intraperitoneally implanted)after single dose injected intraperitoneally on day 1 […] at OD of 100 mg/kg; assay type: functional; conditions: route intraperitoneal
L1210 [8] = assay: Compound tested for toxicity against mouse leukemia L1210 tumor (Intracerebrally implanted) after single ip injection on day 1 at optimal dose (OD) of 100 mg/kg on the 5th day after the injection of the compound; (6/6); assay type: functional; conditions: route intraperitoneal
L1210 [9] = assay: Compound tested for toxicity against mouse leukemia L1210 tumor (Intraperitoneally implanted) after single ip injection on day 1 at optimal dose (OD) of 100 mg/kg on the 5th day after the injection of the compound; (6/6); assay type: functional; conditions: route intraperitoneal
[10] = system: Lewis lung carcinoma cell line; assay: Effect of compound on Lewis Lung carcinoma after single dose injected intraperitoneally on day 1 recorded as animal weight difference of the treated and the control (T-C) at OD of 64 mg/kg; assay type: functional, Mus musculus; conditions: route intraperitoneal
Mus musculus [11] = assay: Compound tested for the effect on total white blood cell count and reported as percentage change from control on day 7 at 53 mg/kg (ip); assay type: functional
Outline: (§2)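 Total white blood cell count in mice. Treatment was intraperitoneal at the listed mg/kg doses, 10 mice per group. Counts were taken on days 3, 5 and 7 and expressed as % change from control, with the control being each group's predose value. Significance was taken at p ≤ 0.05.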

Mus musculus [12] = assay: Compound tested for the effect on total white blood cell count and reported as percentage change from control on day 5 at 53 mg/kg (ip); assay type: functional; outline: as §2
Mus musculus [13] = assay: Compound tested for the effect on total white blood cell count and reported as percentage change from control on day 7 at 106 mg/kg (ip); assay type: functional; outline: as §2
Mus musculus [14] = assay: Compound tested for the effect on total white blood cell count and reported as percentage change from control on day 7 at 13.25 mg/kg (ip); assay type: functional; outline: as §2
Mus musculus [15] = assay: Compound tested for the effect on total white blood cell count and reported as percentage change from control on day 3 at 106 mg/kg (ip); assay type: functional; outline: as §2
Mus musculus [16] = assay: Compound tested for the effect on total white blood cell count and reported as percentage change from control on day 3 at 13.25 mg/kg (ip); assay type: functional; outline: as §2
Mus musculus [17] = assay: Compound tested for the effect on total white blood cell count and reported as percentage change from control on day 3 at 26.5 mg/kg (ip); assay type: functional; outline: as §2
Mus musculus [18] = assay: Compound tested for the effect on total white blood cell count and reported as percentage change from control on day 3 at 53 mg/kg (ip); assay type: functional; outline: as §2
Mus musculus [19] = assay: Compound tested for the effect on total white blood cell count and reported as percentage change from control on day 5 at 106 mg/kg (ip); assay type: functional; outline: as §2
Mus musculus [20] = assay: Compound tested for the effect on total white blood cell count and reported as percentage change from control on day 5 at 13.25 mg/kg (ip); assay type: functional; outline: as §2
P388 [21] = assay: Compound tested for toxicity against mouse P388 cell (Intraperitoneally implanted) after single ip injection on day 1 at optimal dose (OD) of 100 mg/kg on the 5th day after the injection of the compound; (6/6); assay type: functional; conditions: route intraperitoneal
P388 [22] = assay: Effect of compound on P388 cell after single ip injection on day 1 recorded as animal weight difference of the treated and the control (T-C) at OD of 100 mg/kg; assay type: functional, Mus musculus; conditions: route intraperitoneal
Outline: (§3)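 Mice bore intraperitoneally implanted P-388 leukaemia and were dosed across a mg/kg range, with an optimum dose picked. Toxicity survivors were scored on day 5 after injection. Outcomes were T – C animal weight difference (g) and % T/C. A cure was a 30-day survivor.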

P388 [23] = assay: The effect of compound on P388 cell after single dose injected intraperitoneally on day 1 […] at OD of 100 mg/kg; assay type: functional, Mus musculus; conditions: route intraperitoneal; outline: as §3
P388 [24] = assay: Compound tested for activity against mouse leukemia L1210 tumor (Intraperitoneally implanted) after single ip injection on day 1 at optimal dose of 100 mg/kg (Dose range 200-6.25); assay type: functional; conditions: route intraperitoneal; outline: as §1
[25] = system: Lewis lung carcinoma cell line; assay: Compound tested for activity against Lewis lung carcinoma after single ip injection on day 1 at optimal dose of 64 mg/kg (Dose range 64-2); conditions: route intraperitoneal
[26] = system: Lewis lung carcinoma cell line; assay: Effect of compound on Lewis Lung carcinoma after single dose injected intraperitoneally on day 1 recorded as percentage of cured animals at OD of 64 mg/kg; conditions: Mus musculus, route intraperitoneal
L1210 [27] = assay: Compound tested for activity against mouse leukemia L1210 tumor (Intraperitoneally implanted) after single ip injection on day 1 at optimal dose of 100 mg/kg (Dose range 100-6.25); assay type: functional; conditions: route intraperitoneal; outline: as §1
L1210 [28] = assay: Effect of compound on mouse leukemia L1210 tumor (Intraperitoneally implanted) after single dose injected intraperitoneally on day 1 recorded as animal weight difference of the treated and the control (T-C) at OD of 100 mg/kg; assay type: functional; conditions: route intraperitoneal; outline: as §1
L1210 [29] = assay: The effect of compound on mouse leukemia L1210 tumor (Intracerebrally implanted) after single dose injected intraperitoneally on day 1 […] at OD of 100 mg/kg; assay type: functional; conditions: route intraperitoneal
[30] = system: Lewis lung carcinoma cell line; assay: Effect of compound on Lewis Lung carcinoma after single ip injection on day 1 recorded as animal weight difference of the treated and the control (T-C) at OD of 64-2 mg/kg; assay type: functional, Mus musculus
Mus musculus [31] = assay: Compound tested for the effect on total white blood cell count and reported as percentage change from control on day 7 at 75 mg/kg (ip); assay type: functional; outline: as §2
Mus musculus [32] = assay: Compound tested for the effect on total white blood cell count and reported as percentage change from control on day 7 at 8.38 mg/kg (ip); assay type: functional; outline: as §2
Mus musculus [33] = assay: Compound tested for the effect on total white blood cell count and reported as percentage change from control on day 5 at 75 mg/kg (ip); assay type: functional; outline: as §2
Mus musculus [34] = assay: Compound tested for the effect on total white blood cell count and reported as percentage change from control on day 5 at 8.38 mg/kg (ip); assay type: functional; outline: as §2
Mus musculus [35] = assay: Compound tested for the effect on total white blood cell count and reported as percentage change from control on day 7 at 18.75 mg/kg (ip); assay type: functional; outline: as §2
Mus musculus [36] = assay: Compound tested for the effect on total white blood cell count and reported as percentage change from control on day 7 at 37.5 mg/kg (ip); assay type: functional; outline: as §2
Mus musculus [37] = assay: Compound tested for the effect on total white blood cell count and reported as percentage change from control on day 3 at 18.75 mg/kg (ip); assay type: functional; outline: as §2
Mus musculus [38] = assay: Compound tested for the effect on total white blood cell count and reported as percentage change from control on day 3 at 37.5 mg/kg (ip); assay type: functional; outline: as §2
Mus musculus [39] = assay: Compound tested for the effect on total white blood cell count and reported as percentage change from control on day 3 at 75 mg/kg (ip); assay type: functional; outline: as §2
Mus musculus [40] = assay: Compound tested for the effect on total white blood cell count and reported as percentage change from control on day 3 at 8.38 mg/kg (ip); assay type: functional; outline: as §2
Mus musculus [41] = assay: Compound tested for the effect on total white blood cell count and reported as percentage change from control on day 5 at 18.75 mg/kg (ip); assay type: functional; outline: as §2
Mus musculus [42] = assay: Compound tested for the effect on total white blood cell count and reported as percentage change from control on day 5 at 37.5 mg/kg (ip); assay type: functional; outline: as §2
[43] = system: 3EM 37 ependymoblastoma (Mus musculus); assay: Compound tested for activity against 3EM 37 mouse ependymoblastoma after single ip injection on day 1 at optimal dose of 100 mg/kg (Dose range 200-12.5); conditions: route intraperitoneal
[44] = system: Lewis lung carcinoma cell line; assay: Effect of compound on Lewis Lung carcinoma after single dose injected intraperitoneally on day 1 recorded as percentage of cured animals at OD of 64 mg/kg; conditions: Mus musculus, route intraperitoneal; remark: listed apart in the source
3EM 37 [45] = assay: Compound tested for toxicity against 3EM 37 mouse ependymoblastoma after single ip injection on day 1 at optimal dose (OD) of 100 mg/kg on the 5th day after the injection of the compound; (10/10); conditions: route intraperitoneal

O=C(O)/C=C\C(=O)O.O=NN(CCCl)C(=O)NC1CCN(Cc2ccccc2)CC1
Optimal dose (3EM 37 [1]): 100 mg/kg
Survival (3EM 37 [2]): 10
T-C (3EM 37 [3]): -1.2 g
T/C (3EM 37 [4]): 242%
Optimal dose (L1210 [5]): 100 mg/kg
Optimal dose (L1210 [6]): 100 mg/kg
T/C (L1210 [7]; 100 mg/kg): 379% and 151%
Survival (L1210 [8]): 6
Survival (L1210 [9]): 6
T-C [10]: -2.9 g
Change (Mus musculus [11]): 14% and 7%
Change (Mus musculus [12]): -5% and 5%
Change (Mus musculus [13]): 1%
Change (Mus musculus [14]): 8%
Change (Mus musculus [15]): -67%
Change (Mus musculus [16]): 3%
Change (Mus musculus [17]): 12%
Change (Mus musculus [18]): -22%
Change (Mus musculus [19]): -35%
Change (Mus musculus [20]): 18%
Survival (P388 [21]): 6
T-C (P388 [22]): -4.5 g
T/C (P388 [23]): 361%
Optimal dose (P388 [24]): 100 mg/kg
Optimal dose [25]: 64 mg/kg
T/C [26]: >353%

O=C(O)/C=C\C(=O)O.O=NN(CCCl)C(=O)NC1CCCN(Cc2ccccc2)C1 (stereo unspecified)
T/C (3EM 37 [4]): 223%
Optimal dose (L1210 [5]): 100 mg/kg
Optimal dose (L1210 [27]): 100 mg/kg
T-C (L1210 [28]): -5 g
T/C (L1210 [29]): 192%
T/C (L1210 [7]): 340%
Survival (L1210 [8]): 6
Survival (L1210 [9]): 6
Optimal dose [30]: 64 mg/kg
T-C [10]: -3.7 g
Change (Mus musculus [31]): 11%
Change (Mus musculus [32]): 23%
Change (Mus musculus [33]): -45%
Change (Mus musculus [34]): 15%
Change (Mus musculus [35]): 40%
Change (Mus musculus [36]): 60%
Change (Mus musculus [37]): -26%
Change (Mus musculus [38]): -20%
Change (Mus musculus [39]): -63%
Change (Mus musculus [40]): -19%
Change (Mus musculus [41]): -5%
Change (Mus musculus [42]): 16%
Optimal dose [43]: 100 mg/kg
T/C [44]: 259%
Survival (3EM 37 [45]): 10
